Assay results: ChEMBL document CHEMBL1122437, “beta 1-selective adrenoceptor antagonists. 1. Synthesis and beta-adrenergic blocking activity of a series of binary (aryloxy)propanolamines” (1983)
Activity calls are given as the source filed them. The calls are words filed in the database; no cut-off is given here.

Key:
[1] = test system: Rattus norvegicus; assay: Beta-1-adrenoceptor blockade measured as inhibition of tachycardia caused by isoprenaline in anesthetized rats when administered intravenously; format: functional; conditions: iv
Outline: (§1)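 Anesthetized rats with a catheterized carotid artery for blood pressure. Heart rate was taken from the pulse signal by cardiotachometer. Tachycardia to isoprenaline (0.2 µg kg-1 iv) was recorded before and after accumulative iv doses of antagonist (0.1 mL 100 g-1). The value is the iv dose giving 50% reduction of the isoprenaline tachycardia.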

[2] = species: Rattus norvegicus; assay: Ratio of rat Beta-2 to Beta-1 adrenoceptor antagonism; format: functional
Outline: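 Anesthetized, carotid-cannulated rats were given isoprenaline (0.2 µg kg-1 iv) before and after accumulative iv antagonist doses. The β1 value is the iv dose halving the tachycardia, read by cardiotachometer from the pulse. The β2 value is the iv dose halving the depressor response. The ratio compares these two doses.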

[3] = molecular target: Beta-1 adrenergic receptor (Cavia porcellus) (UniProt B0FL73)
[4] = molecular target: Beta-2 adrenergic receptor (Cavia porcellus) (UniProt Q8K4Z4)
[5] = molecular target: Beta-1 adrenergic receptor (Rattus norvegicus) (UniProt P18090); assay: Beta-1 adrenergic receptor blockade measured as inhibition of tachycardia caused by isoprenaline in anesthetized rats when administered intravenously; format: functional; outline: as §1
[6] = molecular target: Beta-1 adrenergic receptor (Rattus norvegicus) (UniProt P18090); assay: Beta-1 adrenergic receptor blockade measured as inhibition of tachycardia caused by isoprenaline in anesthetized rats when administered intravenously; inactive; format: functional; outline: as §1
[7] = molecular target: Beta-2 adrenergic receptor (Rattus norvegicus) (UniProt P10608)
Chain of Beta-2 adrenergic receptor (Rattus norvegicus) (P10608 whole entry, looked up): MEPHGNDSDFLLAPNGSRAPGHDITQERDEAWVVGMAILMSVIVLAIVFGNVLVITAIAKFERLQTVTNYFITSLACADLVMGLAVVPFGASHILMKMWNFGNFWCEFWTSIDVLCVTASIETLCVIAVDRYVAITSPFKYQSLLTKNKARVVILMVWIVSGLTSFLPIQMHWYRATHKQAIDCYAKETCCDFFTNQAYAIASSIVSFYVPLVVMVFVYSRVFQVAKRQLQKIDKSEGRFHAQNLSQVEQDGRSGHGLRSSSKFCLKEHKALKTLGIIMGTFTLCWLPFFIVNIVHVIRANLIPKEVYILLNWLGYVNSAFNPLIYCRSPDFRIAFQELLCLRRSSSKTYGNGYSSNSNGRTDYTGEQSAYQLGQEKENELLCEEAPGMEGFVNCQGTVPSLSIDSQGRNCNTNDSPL

Chain of Beta-1 adrenergic receptor (Cavia porcellus) (B0FL73 1-467): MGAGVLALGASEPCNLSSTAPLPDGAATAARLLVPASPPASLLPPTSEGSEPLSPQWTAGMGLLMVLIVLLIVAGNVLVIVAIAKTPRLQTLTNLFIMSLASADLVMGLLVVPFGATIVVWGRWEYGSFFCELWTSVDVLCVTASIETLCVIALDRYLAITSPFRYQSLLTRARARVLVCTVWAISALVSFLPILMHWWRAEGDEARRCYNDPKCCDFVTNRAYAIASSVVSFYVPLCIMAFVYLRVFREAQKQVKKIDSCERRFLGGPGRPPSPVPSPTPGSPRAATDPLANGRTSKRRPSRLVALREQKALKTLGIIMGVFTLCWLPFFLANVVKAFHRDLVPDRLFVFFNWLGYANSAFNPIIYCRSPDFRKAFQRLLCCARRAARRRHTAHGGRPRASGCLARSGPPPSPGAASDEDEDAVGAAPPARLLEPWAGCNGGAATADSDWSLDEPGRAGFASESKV
Chain of Beta-1 adrenergic receptor (Rattus norvegicus) (P18090 whole entry, looked up): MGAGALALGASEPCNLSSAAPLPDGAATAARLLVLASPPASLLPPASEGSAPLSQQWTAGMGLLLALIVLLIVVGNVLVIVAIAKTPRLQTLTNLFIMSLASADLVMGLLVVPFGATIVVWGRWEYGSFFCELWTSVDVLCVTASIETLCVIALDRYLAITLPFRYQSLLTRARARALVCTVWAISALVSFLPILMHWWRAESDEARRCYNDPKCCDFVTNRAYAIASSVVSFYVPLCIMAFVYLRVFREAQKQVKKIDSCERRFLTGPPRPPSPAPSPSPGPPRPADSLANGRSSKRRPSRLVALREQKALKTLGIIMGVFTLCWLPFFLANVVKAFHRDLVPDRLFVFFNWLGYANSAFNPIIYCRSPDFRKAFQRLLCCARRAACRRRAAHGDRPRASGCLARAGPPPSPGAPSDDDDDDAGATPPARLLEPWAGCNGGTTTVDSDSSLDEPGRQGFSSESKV
Chain of Beta-2 adrenergic receptor (Cavia porcellus) (Q8K4Z4 whole entry, looked up): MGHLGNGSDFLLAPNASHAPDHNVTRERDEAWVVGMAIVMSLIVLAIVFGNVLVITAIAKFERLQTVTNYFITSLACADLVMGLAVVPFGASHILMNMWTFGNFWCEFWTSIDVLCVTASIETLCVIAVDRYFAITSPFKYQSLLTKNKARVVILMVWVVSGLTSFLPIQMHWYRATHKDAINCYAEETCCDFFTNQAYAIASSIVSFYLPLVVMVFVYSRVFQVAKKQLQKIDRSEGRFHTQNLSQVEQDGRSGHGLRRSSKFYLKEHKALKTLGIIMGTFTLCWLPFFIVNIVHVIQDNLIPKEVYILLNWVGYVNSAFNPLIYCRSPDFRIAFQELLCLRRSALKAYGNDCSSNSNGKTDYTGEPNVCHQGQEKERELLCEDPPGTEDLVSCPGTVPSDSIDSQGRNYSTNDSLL

| Compound | ED50 [1] [mg/kg] | Ratio [2] | Affinity constant [3] [µM] | Affinity constant [4] [µM] | ED50 [5] [mg/kg] | ED50 [6] | ED50 [7] |
| --- | --- | --- | --- | --- | --- | --- | --- |
| CC(C)NC[C@H](O)COc1ccc(OCCCCCCOc2ccc(OC[C@@H](O)CNC(C)C)cc2)cc1 | 0.776 | 3.3 | 0.01 | > 10 | – | – | – |
| CC(C)NC[C@@H](O)COc1ccccc1OCCOCCOCCOc1ccccc1OC[C@@H](O)CNC(C)C | – | 1.35 | 0.06 | 0.00085 | 0.082 | – | – |
| CC(C)NC[C@H](O)COc1ccc(OCCCCCCCCOc2ccc(OC[C@@H](O)CNC(C)C)cc2)cc1 | – | – | 0.44 | 1.5 | – | – | – |
| CC(C)NC[C@@H](O)COc1ccccc1OCCCCCCCCOc1ccccc1OC[C@@H](O)CNC(C)C | – | – | 0.007 | 0.046 | – | – | – |
| CC(C)NC[C@H](O)COc1ccc(OCCCCCCCCCCCCCCCCCCCCOc2ccc(OC[C@@H](O)CNC(C)C)cc2)cc1 | – | – | 2.5 | 0.42 | – | – | – |
| CC(C)NC[C@H](O)COc1ccc(OCCCCCCCCCCCCCCOc2ccc(OC[C@@H](O)CNC(C)C)cc2)cc1 | – | – | 2.2 | > 10 | – | – | – |
| CC(C)NC[C@@H](O)COc1ccccc1OCCCCCCCCCCCCCCOc1ccccc1OC[C@@H](O)CNC(C)C | – | – | 0.2 | 1 | – | – | – |
| CC(C)NC[C@@H](O)COc1ccccc1OCCCCCCCCCCOc1ccccc1OC[C@@H](O)CNC(C)C | – | 0.26 | 0.004 | 0.17 | 0.491 | – | – |
| CC(C)NC[C@@H](O)COc1ccccc1OCCCCCCOc1ccccc1OC[C@@H](O)CNC(C)C | 0.399 | 0.13 | 0.003 | 0.4 | – | – | – |
| CC(C)NC[C@H](O)COc1ccc(OCCCCCCCCCCCCOc2ccc(OC[C@@H](O)CNC(C)C)cc2)cc1 | – | – | 0.1 | 10 | – | – | – |
| CC(C)NC[C@H](O)COc1ccccc1OCCOCCOc1ccccc1OC[C@@H](O)CNC(C)C | 0.384 | 0.39 | 0.15 | 0.015 | – | – | – |
| CC(C)NC[C@@H](O)COc1ccccc1OCCCCCCCCCCCCOc1ccccc1OC[C@@H](O)CNC(C)C | – | – | 1 | 0.015 | – | – | – |
| CC(C)NC[C@H](O)COc1ccccc1OCCOCCOCCOCCOc1ccccc1OC[C@@H](O)CNC(C)C | – | 0.55 | 0.055 | 4e-05 | 0.029 | – | – |
| CC(C)NC[C@H](O)COc1ccc(OCCCCCCCCCCOc2ccc(OC[C@@H](O)CNC(C)C)cc2)cc1 | – | – | 0.022 | > 10 | – | inactive | inactive |
| CC(C)NC[C@H](O)COc1ccc(OCCCOc2ccc(OC[C@@H](O)CNC(C)C)cc2)cc1 | 1.15 | > 1.74 | 0.2 | 0.24 | – | – | – |
| CC(C)NC[C@H](O)COc1ccc(OCCOCCOCCOCCOc2ccc(OC[C@@H](O)CNC(C)C)cc2)cc1 | – | > 70 | 0.1 | 0.23 | 0.282 | – | – |
| CC(C)NC[C@H](O)COc1cccc(OCCCOc2cccc(OC[C@@H](O)CNC(C)C)c2)c1 | 0.653 | 1.56 | 0.7 | 0.007 | – | – | – |
| CC(C)NCC(O)COc1cccc2ccccc12 (stereo not given) [PROPRANOLOL] | 0.143 | – | – | – | – | – | – |
| CC(C)NC[C@H](O)COc1cccc(OCCOCCOc2cccc(OC[C@@H](O)CNC(C)C)c2)c1 | – | – | 1 | 0.031 | – | – | – |
| CC(C)NC[C@@H](O)COc1ccccc1OCCCCCCCCCCCCCCCCCCCCOc1ccccc1OC[C@@H](O)CNC(C)C | – | – | 1.5 | > 10 | – | – | – |
| CC(C)NC[C@H](O)COc1ccccc1OCC(O)COc1ccccc1OC[C@@H](O)CNC(C)C | 0.993 | 0.045 | 0.65 | 4.4e-05 | – | – | – |
| CC(C)NC[C@H](O)COc1ccccc1OCCCOc1ccccc1OC[C@@H](O)CNC(C)C | 0.768 | 0.22 | 0.035 | 0.00064 | – | – | – |
| CC(C)NC[C@H](O)COc1ccc(OCCOCCOc2ccc(OC[C@@H](O)CNC(C)C)cc2)cc1 | 0.052 | 192 | 0.01 | 0.36 | – | – | – |
| CC(C)NC[C@H](O)COc1ccc(OCCOCCOCCOc2ccc(OC[C@@H](O)CNC(C)C)cc2)cc1 | – | 185 | 0.01 | 0.03 | 0.05 | – | – |
